From ChEMBL document CHEMBL5113504, “Discovery of potent benzoxaborole inhibitors against SARS-CoV-2 main and dengue virus proteases” (Eur J Med Chem, 2022) come the findings set out here.

The target of data set [1] is Replicase polyprotein 1ab (Severe acute respiratory syndrome coronavirus 2) (UniProt P0DTD1). The experiment in a line: […] inhibition of C-terminal His tagged SARS CoV-2 main protease transfected in Escherichia coli BL21 (DE3) assessed as decrease in Vmax with constant Km using varying concentrations of 2-Abz-Ser-AlaVal-Leu-Gln-Ser-Gly-Tyr(3-NO2)-Arg-OH as substrate by Michaelis-Menten analysis.

Data set [2] deals with Genome polyprotein (dengue virus type 2) (UniProt P29990). The experiment in a line: Inhibition of full length DENV2 NS2B-NS3 protease in human HeLa cells expressing luciferase reporter gene at 12.5 uM incubated for 24 hrs by luminescence analysis relative to control. Format: cell-based. The method in brief:
(§1)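 Stable DENV2pro reporter HeLa cells seeded at 2×10^4 per well and dosed immediately; 24 h at 37 °C, lysed 15 min, coelenterazine (2.75 μM in PBS) injected, luminescence read 5 s. Triplicates; % inhibition vs untreated cells; EC50 by 4-parameter fit with cell-free background subtraction.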

The next data set deals with dengue virus type 2. The experiment in a line: Antiviral activity against Dengue virus serotype 2 infected in Huh-7 cells assessed as reduction in virus titer at 12.5 uM incubated for 48 hrs followed by infection of Vero E6 cells with supernatant and measured after 7 days by crystal violet staining based analysis relative to control. Format: functional. Further details: scale not given: the % may be the effect or the level left. The following applies: time 9 day. The method in brief: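 Huh-7 cells (1×10^4/well, overnight) infected with DENV-2 at MOI 1 for 2 h, medium changed, compound added; 48 h, triplicate supernatants pooled. Titer by plaque assay: Vero E6 infected 1 h with 10^-1 to 10^-6 dilutions, plaque medium 7 days, formaldehyde-fixed, crystal violet stained, plaques counted.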

The target of data set [3] is T1, Genome polyprotein (dengue virus type 2, UniProt P29990). The experiment in a line: Chemical stability of the compound in DENV2 NS2B-NS3 protease assay buffer assessed as DENV2 NS2B-NS3 protease-mediated amide bond cleavage by measuring reduction in AUC at 100 uM measured after 8 hrs by HPLC analysis. Format: ADME. The following applies: dengue virus type 2, buffer. A digest of the protocol: (§2)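 Compound incubated with isolated protease (SARS-CoV-2 Mpro or DENV-2 protease) in that enzyme's assay buffer for 8 h; remaining compound quantified by HPLC with UV/Vis detection (peak AUC).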

For a further data set, the system named is Huh-7. The experiment in a line: Cytotoxicity against human Huh-7 cells infected with Dengue virus serotype 2 assessed as reduction in cell viability by celltiter-blue assay. Format: toxicity, cell-based. A digest of the protocol:
(§3)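 CellTiter-Blue viability in HeLa reporter cells or Huh-7 cells, on plates run in parallel with the reporter or titer-reduction assay under the same treatment; each concentration in triplicate.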

Data set [4] concerns the target Replicase polyprotein 1ab (Severe acute respiratory syndrome coronavirus 2) (UniProt P0DTD1). The experiment in a line: Inhibition of C-terminal His tagged SARS CoV-2 main protease transfected in Escherichia coli BL21 (DE3) using 2-Abz-Ser-AlaVal-Leu-Gln-Ser-Gly-Tyr(3-NO2)-Arg-OH as substrate at 50 uM preincubated for 15 mins followed by substrate addition and measured after 15 mins by FRET assay relative to control. The following applies: time 30.0 min.

The target is the same in data set [5]. The experiment in a line: Potency index, ratio of boceprevir IC50 to test compound IC50 for inhibition of C-terminal His tagged SARS CoV-2 main protease transfected in Escherichia coli BL21 (DE3) using 2-Abz-Ser-AlaVal-Leu-Gln-Ser-Gly-Tyr(3-NO2)-Arg-OH as substrate preincubated for 15 mins followed by substrate addition and measured after 15 mins by FRET assay. The following applies: time 30.0 min.

The target is the same in data set [6]. The experiment in a line: Inhibition of C-terminal His tagged SARS CoV-2 main protease transfected in Escherichia coli BL21 (DE3) at 50 uM incubated in presence of DTT. A digest of the protocol: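 Mpro fluorogenic inhibition assay repeated with 1 mM DTT added to the assay buffer.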
The target of data set [7] is T2, Replicase polyprotein 1ab (Severe acute respiratory syndrome coronavirus 2, UniProt P0DTD1). The experiment in a line: Inhibition of C-terminal His tagged SARS CoV-2 main protease transfected in Escherichia coli BL21 (DE3) using 2-Abz-Ser-AlaVal-Leu-Gln-Ser-Gly-Tyr(3-NO2)-Arg-OH as substrate preincubated for 15 mins followed by substrate addition and measured after 15 mins by FRET assay.

A short description of data set [8]: Permeability of compound in PBS at pH 7.4 measured after 5 hrs by HPLC-UV based PAMPA assay. The conditions noted are these: pH 7.4, 5 h. Format: ADME.
Data set [9] concerns HeLa. The experiment in a line: Cytotoxicity against human HeLa cells expressing luciferase-based DENV-2 protease reporter system assessed as reduction in cell viability by celltiter-blue assay. Format: toxicity. A digest of the protocol:
as §3

Data set [10] addresses Replicase polyprotein 1ab (Severe acute respiratory syndrome coronavirus 2) (UniProt P0DTD1). The experiment in a line: Reversible inhibition of C-terminal His tagged SARS CoV-2 main protease transfected in Escherichia coli BL21 (DE3) at 100 uM preincubated for 2 hrs followed by dilution to 3 uM and substrate addition measured after 15 mins by fluorimetric assay. The conditions noted are these: time 135.0 min.

Data set [11] concerns HeLa. The experiment in a line: Cytotoxicity against human HeLa cells expressing renilla luciferase reporter construct assessed as reduction in cell viability at 12.5 uM by luciferase based analysis. Format: toxicity.
For data set [12], the target named is T1, Genome polyprotein. The experiment in a line: Inhibition of full length DENV2 NS2B-NS3 protease in human HeLa cells expressing luciferase reporter gene incubated for 24 hrs by luminescence analysis. Format: cell-based. A digest of the protocol:
as §1

The target in data set [13] is T2, Replicase polyprotein 1ab. The experiment in a line: Chemical stability of the compound in SARS-CoV-2 main protease assay buffer assessed as SARS-CoV-2 main protease-mediated amide bond cleavage at 100 uM measured after 8 hrs by HPLC based UV-Vis analysis. The following applies: severe acute respiratory syndrome coronavirus 2, buffer. Format: ADME. The method in brief: as §2

Data set [14] has as its target T2, Replicase polyprotein 1ab. The experiment in a line: Inhibition of C-terminal His tagged SARS CoV-2 main protease transfected in Escherichia coli BL21 (DE3) assessed as inhibition constant by Michaelis-Menten analysis.
Data set [15] is described as follows: Selectivity index, ratio of CC50 for cytotoxicity against human HeLa cells expressing luciferase-based DENV-2 protease reporter system to EC50 for inhibition of full length DENV2 NS2B-NS3 protease in human HeLa cells expressing luciferase reporter gene. Format: toxicity, cell-based. The conditions noted are these: read-out: Ratio CC50/EC50.
Data set [16] has as its target Replicase polyprotein 1ab (Severe acute respiratory syndrome coronavirus 2) (UniProt P0DTD1). The experiment in a line: Binding affinity to C-terminal His tagged SARS CoV-2 main protease transfected in Escherichia coli BL21 (DE3) assessed as covalent bond formation by measuring mass adduct at 100 uM by ESI-TOF analysis. The method in brief: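 Compounds at 100 μM incubated with active Mpro (3 μM) in 50 mM Tris-HCl pH 7.4, 100 mM NaCl, 20% v/v ethylene glycol, 0.0016% Brij 58; adducts sought by LC-ESI-TOF MS, C18 column, water/acetonitrile with 0.1% formic acid gradient, negative mode.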

The next data set addresses Trypsin (Homo sapiens, UniProt P07477+P07478+P35030). The experiment in a line: Inhibition of trypsin (unknown origin) using Boc-Val-Pro-Arg-AMC as substrate assessed as enzymatic cleavage preincubated for 15 mins followed by substrate addition and measured after 15 mins by Continuous fluorimetric assay. Format: protein assay.

pEC50, pIC50, pKi: −log10 of the molar value. Calls of active or inactive are those of the source. The rule behind the calls is not given here.

Take `O=C(Nc1ccc2c(c1)B(O)OC2)c1cccc(OCc2ccccc2)c1`: the inhibition result in data set [1], in data set [6] and in data set [10] was “Active” throughout. In addition, the figures for the inhibition in data set [2] and in data set [4] were 81.2% and 99.6%, respectively. Also, the Activity in the data set on dengue virus type 2 is listed as 67.4%; in the data set with Huh-7, “Non-Toxic”; with HeLa [11], “Non-Toxic”. Moreover, the Stability result (on Genome polyprotein [3]; in [13]) was “Stable” in each case. In data set [5], the Ratio IC50 amounted to 3. The pIC50 in data set [7] is 5.21. In addition, in [8], the permeability entry is recorded as “Permeable”. Moreover, in the data set with HeLa [9], the CC50 came out at 55.2 µM. In addition, the pEC50 at Genome polyprotein [12] is 5.62. For the same compound, in data set [14], the pKi was 5.21.

Take `O=C(Nc1ccc2c(c1)B(O)OC2)c1cccc(OCc2c(Cl)cccc2Cl)c1`: the inhibition in data set [4] is 32.6%. Further, in data set [15], the selectivity ratio came out at 74. Further, in data set [8], the permeability result is “Permeable”. In the data set with HeLa [9], the CC50 was 39.7 µM.

Take `Cc1cccc(COc2cccc(C(=O)Nc3ccc4c(c3)B(O)OC4)c2)c1`: the inhibition worked out at 85.2% in [2] and 55.5% in data set [4]. The Activity is 72.6% in the data set with dengue virus type 2 and “Non-Toxic” in the data set on Huh-7. In [7], this compound had a negative logarithm of the IC50 (pIC50) of 4.22. Further, the CC50 in the data set on HeLa [9] came to 72.6 µM.

As for `CC(C)(C)NC(=O)N[C@H](C(=O)N1C[C@H]2[C@@H]([C@H]1C(=O)NC(CC1CCC1)C(=O)C(N)=O)C2(C)C)C(C)(C)C` (stereo partly specified), the outcome in data set [16] was Active. Further, in data set [4], the inhibition was determined as 70.8%.

In the case of `N=C(N)Nc1ccc(C(=O)Nc2ccc3c(c2)B(O)OC3)cc1`, the inhibition in data set [2] is 23%; in data set [4], 87.4%. The inhibition result in [6] was “Active”. In addition, the IC50 on Trypsin turned out to be 61.4 µM. Further, in [7], the negative logarithm of the IC50 (pIC50) was 4.86. In addition, the CC50 in the data set with HeLa [9] was over 200 µM. Further, in the data set on HeLa [11], the Activity entry was “Non-Toxic”. The Stability entry in data set [13] is “Stable”.
